According to paper PMC3018740 (Fitoterapia, 2010):
“Also recorded” adds a separate entry of the source.

What was measured:
Human recombinant COX-2 [1] = biological target: T1, Human recombinant COX-2 (Homo sapiens, UniProt P35354); test: Pulsed ultrafiltration LC-MS-MS screening for COX-2 ligands; type: binding; settings: for Relative binding to COX-2: bound/free ratio = (pulsed ultrafiltration peak area)/(peak area washing buffer); for Specific binding to COX-2 (in words): pulsed ultrafiltration LC-MS-MS
T1 sequence (P35354 18-604): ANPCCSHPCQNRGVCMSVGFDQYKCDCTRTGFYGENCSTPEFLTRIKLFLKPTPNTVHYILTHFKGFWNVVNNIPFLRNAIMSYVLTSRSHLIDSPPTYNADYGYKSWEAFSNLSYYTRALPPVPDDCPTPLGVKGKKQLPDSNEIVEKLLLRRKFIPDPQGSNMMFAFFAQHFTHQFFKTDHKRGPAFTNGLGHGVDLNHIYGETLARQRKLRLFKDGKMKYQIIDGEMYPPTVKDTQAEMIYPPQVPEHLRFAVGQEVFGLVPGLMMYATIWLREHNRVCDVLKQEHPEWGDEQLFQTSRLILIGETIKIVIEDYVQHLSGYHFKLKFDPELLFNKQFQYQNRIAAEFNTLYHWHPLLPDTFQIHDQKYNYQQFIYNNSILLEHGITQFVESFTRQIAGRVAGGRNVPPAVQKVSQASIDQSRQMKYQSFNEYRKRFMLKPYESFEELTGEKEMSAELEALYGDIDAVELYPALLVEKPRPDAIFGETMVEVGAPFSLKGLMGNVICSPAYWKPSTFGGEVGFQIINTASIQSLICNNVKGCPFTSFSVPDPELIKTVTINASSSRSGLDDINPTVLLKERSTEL

COX-2 = settings: read-out: Previously reported IC50 for inhibition of COX-2; cell-based assay; cited from earlier work
Human recombinant COX-2 [2] = biological target: T1, Human recombinant COX-2; test: COX-2 inhibition assay; type: biochemical; settings: read-out: IC50 COX-2; purified compounds
ovine COX-1 = biological target: T2, ovine COX-1 (Ovis aries, UniProt P05979); test: COX-1 inhibition assay; type: biochemical; settings: for IC50: read-out: IC50 COX-1, purified compounds
T2 sequence (P05979 25-600): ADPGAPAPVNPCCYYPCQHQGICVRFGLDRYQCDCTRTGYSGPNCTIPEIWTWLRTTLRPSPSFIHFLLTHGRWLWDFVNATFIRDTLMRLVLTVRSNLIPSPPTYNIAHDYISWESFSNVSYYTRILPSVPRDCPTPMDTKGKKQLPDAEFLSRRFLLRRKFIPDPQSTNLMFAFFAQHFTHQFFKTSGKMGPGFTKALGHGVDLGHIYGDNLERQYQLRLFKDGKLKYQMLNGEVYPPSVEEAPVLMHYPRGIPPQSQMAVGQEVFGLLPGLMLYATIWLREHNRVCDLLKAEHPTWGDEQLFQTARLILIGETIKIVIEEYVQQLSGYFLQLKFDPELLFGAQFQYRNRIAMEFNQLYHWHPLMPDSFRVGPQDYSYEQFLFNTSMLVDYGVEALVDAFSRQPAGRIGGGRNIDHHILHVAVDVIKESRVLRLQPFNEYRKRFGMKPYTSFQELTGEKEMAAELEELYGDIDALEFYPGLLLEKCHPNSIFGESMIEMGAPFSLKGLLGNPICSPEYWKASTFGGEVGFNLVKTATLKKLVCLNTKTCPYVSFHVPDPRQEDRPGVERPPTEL
Method in brief: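 PGE2 produced by COX-1 with test compound present was quantified by LC-MS-MS. Percent inhibition was calculated against PGE2 from the negative-control incubation. Each compound was tested at 12 concentrations, three times each. IC50 was obtained by fitting the inhibition curve.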

Compound | Relative binding to COX-2 (Human recombinant COX-2 [1]) | IC50 (Human recombinant COX-2 [2]) [µM] | IC50 (ovine COX-1) [µM] | Specific binding to COX-2 (in words) (Human recombinant COX-2 [1]) | IC50 (COX-2) [µM] | Inhibition of COX-1 (in words) (ovine COX-1)
CCCCCCC/C=C/[C@H](O)CC(=O)CCc1ccc(O)c(OC)c1 [6-dehydro-10-gingerol] | 0.15 ± 0.01 | – | – | bound to the enzyme active site | – | –
CCCCC[C@H](O)C[C@H](O)CCc1ccc(O)c(OC)c1 [6-gingerdiol] | 0 | – | – | – | – | –
CCCCC[C@H](O)CC(=O)CCc1ccc(O)c(OC)c1 [6-gingerol] | 0 | – | – | not 6-gingerol or 8-gingerol bound to COX-2 | > 50 | –
CCCCCCCC(=O)CCc1ccc(O)c(OC)c1 [6-paradol] | – | – | – | bound to the enzyme active site; also recorded: bound to COX-2 | – | –
CCCCC/C=C/C(=O)CCc1ccc(O)c(OC)c1 [6-shogaol] | 0 | – | – | COX-2 ligands but not 6-shogaol or 12-shogaol | 2.1 | –
CCCCCCC[C@H](O)CC(=O)CCc1ccc(O)c(OC)c1 [8-gingerol] | 0 | – | – | not 6-gingerol or 8-gingerol bound to COX-2 | 10 | –
CCCCCCCCCC(=O)CCc1ccc(O)c(OC)c1 [8-paradol] | 0.70 ± 0.02 | – | – | bound to the enzyme active site; also recorded: bound to COX-2 | – | –
CCCCCCCCC[C@H](O)CC(=O)CCc1ccc(O)c(OC)c1 [10-gingerol] | 0.17 ± 0.03 | 32 ± 1.5 | > 50 | bound to the enzyme active site; also recorded: bound to COX-2 | – | No inhibition of COX-1 was detected; also recorded: did not inhibit COX-1
CCCCCCCCCCC[C@H](O)CC(=O)CCc1ccc(O)c(OC)c1 [12-gingerol] | 0.23 ± 0.01 | – | – | bound to the enzyme active site; also recorded: bound to COX-2 | – | –

Second part, led by results:

Relative binding to COX-2 (Human recombinant COX-2 [1]) | IC50 (Human recombinant COX-2 [2]) [µM] | IC50 (ovine COX-1) [µM] | Compound | Specific binding to COX-2 (in words) (Human recombinant COX-2 [1]) | IC50 (COX-2) [µM] | Inhibition of COX-1 (in words) (ovine COX-1)
0 | – | – | 6-dehydro-6-gingerol | – | – | –
0 | – | – | CCCCC/C=C/[C@H](O)CC(=O)CCc1ccc(O)c(OC)c1 [6-dehydro-8-gingerol] | – | – | –
0.23 ± 0.02 | – | – | CCCCCC(=O)CC(=O)CCc1ccc(O)c(OC)c1 [6-gingerdione] | bound to the enzyme active site | – | –
0 | – | – | CCCCCCCC(O)CC(O)CCc1ccc(O)c(OC)c1 (stereo not shown) [8-gingerdiol] | – | – | –
0.20 ± 0.03 | – | – | CCCCCCCC(=O)CC(=O)CCc1ccc(O)c(OC)c1 [8-gingerdione] | bound to the enzyme active site | – | –
0.27 ± 0.02 | 17.5 ± 2.2 | > 50 | CCCCCCC/C=C/C(=O)CCc1ccc(O)c(OC)c1 [8-shogaol] | bound to the enzyme active site; also recorded: COX-2 ligands | 7.2 | No inhibition of COX-1 was detected; also recorded: did not inhibit COX-1
0.24 ± 0.05 | – | – | CCCCCCCCCC(=O)CC(=O)CCc1ccc(O)c(OC)c1 [10-gingerdione] | bound to the enzyme active site | – | –
0 | – | – | CCCCCCCCCCCC(=O)CCc1ccc(O)c(OC)c1 [10-paradol] | not 10-paradol bound to COX-2 | – | –
0.35 ± 0.03 | 7.5 ± 0.6 | > 50 | CCCCCCCCC/C=C/C(=O)CCc1ccc(O)c(OC)c1 [10-shogaol] | bound to the enzyme active site; also recorded: COX-2 ligands | – | No inhibition of COX-1 was detected; also recorded: did not inhibit COX-1
0 | – | – | CCCCCCCCCCC/C=C/C(=O)CCc1ccc(O)c(OC)c1 [12-shogaol] | COX-2 ligands but not 6-shogaol or 12-shogaol | – | –
